Experimental data reported in ChEMBL document CHEMBL4715736, “Identification of anticancer agents based on the thieno[2,3-b]pyridine and 1H-pyrazole molecular scaffolds” (2016).

What was measured:
Type in all cases: functional
CAKI-1 = experiment: Growth inhibition of human CAKI-1 cells assessed as cell growth at 0.1 uM incubated for 48 hrs by sulforhodamine B assay relative to control; details: read-out: Activity
Summary of the method: (§1)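 NCI Developmental Therapeutics Program NCI60 panel. Compounds that were active in the 10 µM one-dose screen went on to dose–response testing. Growth at each concentration is expressed relative to untreated control (100%). GI50 (concentration giving 50% of maximal inhibition of proliferation) and TGI (concentration giving total growth inhibition) were derived from the curves.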

Malme-3M = experiment: Growth inhibition of human Malme-3M cells assessed as cell growth at 0.01 uM incubated for 48 hrs by sulforhodamine B assay relative to control; details: read-out: Activity
SK-MEL-5 = experiment: Growth inhibition of human SK-MEL-5 cells assessed as cell growth at 1 uM incubated for 48 hrs by sulforhodamine B assay relative to control; details: read-out: Activity
T47D = experiment: Growth inhibition of human T47D cells assessed as cell growth at 0.01 uM incubated for 48 hrs by sulforhodamine B assay relative to control; details: read-out: Activity
786-0 = experiment: Growth inhibition of human 786-0 cells assessed as cell growth at 0.01 uM incubated for 48 hrs by sulforhodamine B assay relative to control; details: read-out: Activity; summary of the method: as §1
TK-10 [1] = experiment: Growth inhibition of human TK-10 cells assessed as cell growth at 0.01 uM incubated for 48 hrs by sulforhodamine B assay relative to control; details: read-out: Activity
SF-295 = experiment: Growth inhibition of human SF-295 cells assessed as cell growth at 100 uM incubated for 48 hrs by sulforhodamine B assay relative to control; details: read-out: Activity
HCT-116 = experiment: Growth inhibition of human HCT-116 cells assessed as cell growth at 0.1 uM incubated for 48 hrs by sulforhodamine B assay relative to control; details: read-out: Activity
CCRF-CEM [2] = experiment: Growth inhibition of human CCRF-CEM cells assessed as cell growth at 100 uM incubated for 48 hrs by sulforhodamine B assay relative to control; details: read-out: Activity; summary of the method: as §1
BT-549 = experiment: Growth inhibition of human BT-549 cells assessed as cell growth at 0.01 uM incubated for 48 hrs by sulforhodamine B assay relative to control; details: read-out: Activity
COLO 205 = experiment: Growth inhibition of human COLO 205 cells assessed as cell growth at 0.1 uM incubated for 48 hrs by sulforhodamine B assay relative to control; details: read-out: Activity; summary of the method: as §1
KM12 = experiment: Growth inhibition of human KM12 cells incubated for 48 hrs by sulforhodamine B assay
Summary of the method: (§2)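 NCI60 panel at the NCI Developmental Therapeutics Program. Only compounds active in the 10 µM screen went to dose-response testing. GI50, the concentration giving 50% of maximal inhibition of proliferation, and TGI, the concentration giving total growth inhibition, were derived from the dose-response curves.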

NCI/ADR-RES = experiment: Growth inhibition of human NCI/ADR-RES cells assessed as cell growth at 0.01 uM incubated for 48 hrs by sulforhodamine B assay relative to control; details: read-out: Activity
HOP-92 [3] = experiment: Growth inhibition of human HOP-92 cells assessed as cell growth at 0.1 uM incubated for 48 hrs by sulforhodamine B assay relative to control; details: read-out: Activity
SK-MEL-2 = experiment: Growth inhibition of human SK-MEL-2 cells assessed as cell growth at 100 uM incubated for 48 hrs by sulforhodamine B assay relative to control; details: read-out: Activity
SW-620 [4] = experiment: Growth inhibition of human SW-620 cells assessed as cell growth at 100 uM incubated for 48 hrs by sulforhodamine B assay relative to control; details: read-out: Activity
MOLT-4 [5] = experiment: Growth inhibition of human MOLT-4 cells incubated for 48 hrs by sulforhodamine B assay; details: for CC50: read-out: LC50 (the source's name); summary of the method: as §2
MDA-MB-231 = experiment: Growth inhibition of human MDA-MB-231 cells incubated for 48 hrs by sulforhodamine B assay; details: for CC50: read-out: LC50 (the source's name); summary of the method: as §2
HOP-62 = experiment: Growth inhibition of human HOP-62 cells assessed as cell growth at 0.01 uM incubated for 48 hrs by sulforhodamine B assay relative to control; details: read-out: Activity
SK-OV-3 [6] = experiment: Growth inhibition of human SK-OV-3 cells assessed as cell growth at 0.1 uM incubated for 48 hrs by sulforhodamine B assay relative to control; details: read-out: Activity
CCRF-CEM [7] = experiment: Growth inhibition of human CCRF-CEM cells assessed as cell growth at 0.01 uM incubated for 48 hrs by sulforhodamine B assay relative to control; details: read-out: Activity; summary of the method: as §1
SK-OV-3 [8] = experiment: Growth inhibition of human SK-OV-3 cells assessed as cell growth at 1 uM incubated for 48 hrs by sulforhodamine B assay relative to control; details: read-out: Activity
MOLT-4 [9] = experiment: Growth inhibition of human MOLT-4 cells assessed as cell growth at 0.1 uM incubated for 48 hrs by sulforhodamine B assay relative to control; details: read-out: Activity
NCI-H460 = experiment: Growth inhibition of human NCI-H460 cells incubated for 48 hrs by sulforhodamine B assay; summary of the method: as §2
SW-620 [10] = experiment: Growth inhibition of human SW-620 cells assessed as cell growth at 0.1 uM incubated for 48 hrs by sulforhodamine B assay relative to control; details: read-out: Activity
U-251 = experiment: Growth inhibition of human U-251 cells assessed as cell growth at 100 uM incubated for 48 hrs by sulforhodamine B assay relative to control; details: read-out: Activity
NCI-H322M = experiment: Growth inhibition of human NCI-H322M cells assessed as cell growth at 100 uM incubated for 48 hrs by sulforhodamine B assay relative to control; details: read-out: Activity
TK-10 [11] = experiment: Growth inhibition of human TK-10 cells assessed as cell growth at 100 uM incubated for 48 hrs by sulforhodamine B assay relative to control; details: read-out: Activity
SNB-19 = experiment: Growth inhibition of human SNB-19 cells assessed as cell growth at 100 uM incubated for 48 hrs by sulforhodamine B assay relative to control; details: read-out: Activity
PC-3 = experiment: Growth inhibition of human PC-3 cells assessed as cell growth at 100 uM incubated for 48 hrs by sulforhodamine B assay relative to control; details: read-out: Activity
SK-MEL-28 = experiment: Growth inhibition of human SK-MEL-28 cells assessed as cell growth at 0.01 uM incubated for 48 hrs by sulforhodamine B assay relative to control; details: read-out: Activity
MDA-MB-435 = experiment: Growth inhibition of human MDA-MB-435 cells incubated for 48 hrs by sulforhodamine B assay; details: for CC50: read-out: LC50 (the source's name); summary of the method: as §2
HOP-92 [12] = experiment: Growth inhibition of human HOP-92 cells assessed as cell growth at 0.01 uM incubated for 48 hrs by sulforhodamine B assay relative to control; details: read-out: Activity
DU-145 = experiment: Growth inhibition of human DU-145 cells assessed as cell growth at 1 uM incubated for 48 hrs by sulforhodamine B assay relative to control; details: read-out: Activity; summary of the method: as §1
UACC-257 = experiment: Growth inhibition of human UACC-257 cells incubated for 48 hrs by sulforhodamine B assay
Summary of the method: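 NCI DTP 60-line human tumour panel. Dose-response curves were run only for ligands active in the initial 10 µM screen. GI50 (concentration giving 50% of maximal inhibition of proliferation) and TGI (concentration giving total growth inhibition) were derived from these curves.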

## CN1CCc2nc3sc(C(N)=O)c(N)c3c(-c3cccs3)c2C1
CAKI-1
  growth at 0.1 µM: 82%
Malme-3M
  growth at 0.01 µM: 104%
SK-MEL-5
  growth at 1 µM: 64%
T47D
  growth at 0.01 µM: 97%
786-0
  growth at 0.01 µM: 95%
TK-10 [1]
  growth at 0.01 µM: 101%
SF-295
  growth at 100 µM: 4%
HCT-116
  growth at 0.1 µM: 102%
CCRF-CEM [2]
  growth at 100 µM: 7%
BT-549
  growth at 0.01 µM: 114%
COLO 205
  growth at 0.1 µM: 103%
KM12
  GI50: 2.7 µM
  LC50: > 100 µM
  TGI: > 100 µM
NCI/ADR-RES
  growth at 0.01 µM: 100%
HOP-92 [3]
  growth at 0.1 µM: 116%
SK-MEL-2
  growth at 100 µM: -45%
SW-620 [4]
  growth at 100 µM: 3%
MOLT-4 [5]
  GI50: 2.89 µM
  TGI: 48.4 µM
  CC50: > 100 µM
MDA-MB-231
  GI50: 4.77 µM
  TGI: > 100 µM
  CC50: > 100 µM
HOP-62
  growth at 0.01 µM: 101%
SK-OV-3 [6]
  growth at 0.1 µM: 92%
CCRF-CEM [7]
  growth at 0.01 µM: 103%
SK-OV-3 [8]
  growth at 1 µM: 89%
MOLT-4 [9]
  growth at 0.1 µM: 91%
NCI-H460
  GI50: 3.71 µM
  LC50: > 100 µM
  TGI: > 100 µM
SW-620 [10]
  growth at 0.1 µM: 110%
U-251
  growth at 100 µM: 7%
NCI-H322M
  growth at 100 µM: -1%
TK-10 [11]
  growth at 100 µM: -6%
SNB-19
  growth at 100 µM: 14%
PC-3
  growth at 100 µM: 6%
SK-MEL-28
  growth at 0.01 µM: 106%
MDA-MB-435
  GI50: 3.13 µM
  TGI: > 100 µM
  CC50: > 100 µM
HOP-92 [12]
  growth at 0.01 µM: 127%
DU-145
  growth at 1 µM: 108%
UACC-257
  GI50: 4 µM
  LC50 (concentration killing 50% of cells): > 100 µM
  TGI: > 100 µM

## CCc1ccccc1NC(=O)c1sc2nc3c(cc2c1N)C(=O)CCC3
CAKI-1
  growth at 0.1 µM: 90%
Malme-3M
  growth at 0.01 µM: 100%
SK-MEL-5
  growth at 1 µM: 11%
T47D
  growth at 0.01 µM: 99%
786-0
  growth at 0.01 µM: 90%
TK-10 [1]
  growth at 0.01 µM: 93%
SF-295
  growth at 100 µM: -2%
HCT-116
  growth at 0.1 µM: 99%
CCRF-CEM [2]
  growth at 100 µM: 8%
BT-549
  growth at 0.01 µM: 104%
COLO 205
  growth at 0.1 µM: 98%
KM12
  GI50: 0.402 µM
  LC50: > 100 µM
  TGI: > 100 µM
NCI/ADR-RES
  growth at 0.01 µM: 102%
HOP-92 [3]
  growth at 0.1 µM: 69%
SK-MEL-2
  growth at 100 µM: 7%
SW-620 [4]
  growth at 100 µM: 12%
MOLT-4 [5]
  GI50: 0.529 µM
  TGI: > 100 µM
  CC50: > 100 µM
MDA-MB-231
  GI50: 1.25 µM
  TGI: > 100 µM
  CC50: > 100 µM
HOP-62
  growth at 0.01 µM: 91%
SK-OV-3 [6]
  growth at 0.1 µM: 103%
CCRF-CEM [7]
  growth at 0.01 µM: 96%
SK-OV-3 [8]
  growth at 1 µM: 30%
MOLT-4 [9]
  growth at 0.1 µM: 103%
NCI-H460
  GI50: 0.345 µM
  LC50: > 100 µM
  TGI: > 100 µM
SW-620 [10]
  growth at 0.1 µM: 83%
U-251
  growth at 100 µM: -15%
NCI-H322M
  growth at 100 µM: 23%
TK-10 [11]
  growth at 100 µM: 13%
SNB-19
  growth at 100 µM: 11%
SK-MEL-28
  growth at 0.01 µM: 88%
MDA-MB-435
  GI50: 0.0464 µM
  TGI: 0.225 µM
  CC50: > 100 µM
HOP-92 [12]
  growth at 0.01 µM: 87%
DU-145
  growth at 1 µM: 27%
UACC-257
  GI50: 19.9 µM
  LC50 (concentration killing 50% of cells): > 100 µM
  TGI: > 100 µM
